In ChEMBL document CHEMBL4411287, “Discovery and optimization of a series of 3-substituted indazole derivatives as multi-target kinase inhibitors for the treatment of lung squamous cell carcinoma” (Eur J Med Chem, 2019):

Tests used:
[1] = molecular target: Platelet-derived growth factor receptor beta (Homo sapiens) (UniProt P09619); assay: Inhibition of PDGFR-beta (unknown origin) at 10 nM relative to control
How it was run: (§1)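 Purified recombinant kinase domains run in ELISA on precoated poly(Glu,Tyr) 4:1 (20 µg/mL) with 10 µM ATP in 50 mM HEPES pH 7.4, 50 mM MgCl2, 0.5 mM MnCl2, 0.2 mM Na3VO4, 1 mM DTT; 1% DMSO control; 60 min at 37 °C. Phosphotyrosine read by PY99 antibody, HRP anti-mouse IgG, OPD/H2O2 at 490 nm; inhibition = [1−A490/A490control]×100%; two separate experiments.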

[2] = Tmax in ICR(CD-1) mouse at 10 mg/kg, po administered via gavage by triple quadrupole mass spectrometric analysis; assay type: ADME, organism-based; details: in vivo
How it was run: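 Dosed by gavage at 1 mg/mL in 1% Tween80/water to male ICR mice, 18-22 g, n=3. Blood taken at 0.25, 0.5, 1, 2, 4, 8 and 24 h. Plasma precipitated with methanol:acetonitrile (1:1) containing internal standard, then UPLC-MS/MS on a C18 column with an ammonium acetate/formic acid–acetonitrile gradient. Tmax read directly from the data; MRT calculated per animal from concentration–time curves.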

[3] = molecular target: Cyclin-dependent kinase 1 (Homo sapiens) (UniProt P06493); assay: Inhibition of CDK1 (unknown origin) at 1000 nM relative to control
[4] = molecular target: Receptor tyrosine-protein kinase erbB-4 (Homo sapiens) (UniProt Q15303); assay: Inhibition of ErbB4 (unknown origin) at 1000 nM relative to control; how it was run: as §1
[5] = molecular target: Platelet-derived growth factor receptor beta (Homo sapiens) (UniProt P09619); assay: Inhibition of PDGFR-beta (unknown origin) at 1000 nM relative to control
How it was run: (§2)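 ELISA with purified recombinant kinase on plates precoated with poly(Glu,Tyr) 4:1 at 20 µg/mL. ATP 10 µM in HEPES pH 7.4 buffer with MgCl2, MnCl2, Na3VO4 and DTT. Run 60 min at 37 °C. Detected with anti-phosphotyrosine PY99, HRP secondary antibody and o-phenylenediamine, read at 490 nm. Inhibition % = [1 − A490/A490 control]×100. 1% DMSO as negative control.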

[6] = molecular target: Insulin-like growth factor 1 receptor (Homo sapiens) (UniProt P08069); assay: Inhibition of IGF1R (unknown origin) at 1000 nM relative to control; how it was run: as §1
[7] = molecular target: Epidermal growth factor receptor (Homo sapiens) (UniProt P00533); assay: Inhibition of EGFR (unknown origin) at 100 nM relative to control
[8] = molecular target: Receptor-type tyrosine-protein kinase FLT3 (Homo sapiens) (UniProt P36888); assay: Inhibition of FLT-3 (unknown origin) at 10 nM relative to control; how it was run: as §1
[9] = molecular target: Vascular endothelial growth factor receptor 2 (Homo sapiens) (UniProt P35968); assay: Inhibition of VEGFR2 (unknown origin) at 1000 nM relative to control; how it was run: as §2
[10] = molecular target: Cyclin-dependent kinase 1 (Homo sapiens) (UniProt P06493); assay: Inhibition of CDK1 (unknown origin) at 100 nM relative to control

Platelet-derived growth factor receptor beta (Homo sapiens), sequence (P09619 whole entry, the tested form may be a part): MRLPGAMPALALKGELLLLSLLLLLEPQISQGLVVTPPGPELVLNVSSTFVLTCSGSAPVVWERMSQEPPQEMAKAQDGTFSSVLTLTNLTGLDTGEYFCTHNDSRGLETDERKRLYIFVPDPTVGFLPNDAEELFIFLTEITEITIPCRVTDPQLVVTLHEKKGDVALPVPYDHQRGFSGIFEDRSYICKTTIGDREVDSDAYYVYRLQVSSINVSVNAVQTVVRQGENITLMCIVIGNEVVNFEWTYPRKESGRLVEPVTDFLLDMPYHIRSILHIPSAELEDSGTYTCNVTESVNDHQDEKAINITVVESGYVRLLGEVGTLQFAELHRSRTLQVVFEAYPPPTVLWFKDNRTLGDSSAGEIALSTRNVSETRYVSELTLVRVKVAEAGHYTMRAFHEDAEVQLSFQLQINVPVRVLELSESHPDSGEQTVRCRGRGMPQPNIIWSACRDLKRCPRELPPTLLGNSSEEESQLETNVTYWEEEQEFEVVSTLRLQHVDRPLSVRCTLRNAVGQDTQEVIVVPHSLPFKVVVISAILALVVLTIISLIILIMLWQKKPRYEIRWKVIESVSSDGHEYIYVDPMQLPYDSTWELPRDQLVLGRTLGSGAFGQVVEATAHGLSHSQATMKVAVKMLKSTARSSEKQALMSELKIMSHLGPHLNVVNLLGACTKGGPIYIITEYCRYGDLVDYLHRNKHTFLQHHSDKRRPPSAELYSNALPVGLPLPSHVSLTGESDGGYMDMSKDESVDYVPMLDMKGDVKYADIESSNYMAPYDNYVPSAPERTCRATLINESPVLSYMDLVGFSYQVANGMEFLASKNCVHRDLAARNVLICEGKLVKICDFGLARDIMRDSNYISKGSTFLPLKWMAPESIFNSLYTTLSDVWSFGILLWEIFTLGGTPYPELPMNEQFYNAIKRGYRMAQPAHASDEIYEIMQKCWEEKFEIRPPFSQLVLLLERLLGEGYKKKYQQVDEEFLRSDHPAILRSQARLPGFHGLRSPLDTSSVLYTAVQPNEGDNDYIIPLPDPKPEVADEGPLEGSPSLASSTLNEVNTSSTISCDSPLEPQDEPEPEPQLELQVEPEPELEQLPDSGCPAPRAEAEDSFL
Cyclin-dependent kinase 1 (Homo sapiens), sequence (P06493 whole entry, looked up): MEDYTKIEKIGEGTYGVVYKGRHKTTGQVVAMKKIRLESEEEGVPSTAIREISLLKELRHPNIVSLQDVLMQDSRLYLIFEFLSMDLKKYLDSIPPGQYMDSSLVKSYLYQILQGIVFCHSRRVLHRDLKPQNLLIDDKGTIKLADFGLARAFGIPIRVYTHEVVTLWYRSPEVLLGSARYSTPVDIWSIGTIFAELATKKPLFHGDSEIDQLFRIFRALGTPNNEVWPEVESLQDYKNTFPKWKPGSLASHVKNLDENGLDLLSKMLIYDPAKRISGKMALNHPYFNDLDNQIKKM
Vascular endothelial growth factor receptor 2 (Homo sapiens), sequence (P35968 whole entry): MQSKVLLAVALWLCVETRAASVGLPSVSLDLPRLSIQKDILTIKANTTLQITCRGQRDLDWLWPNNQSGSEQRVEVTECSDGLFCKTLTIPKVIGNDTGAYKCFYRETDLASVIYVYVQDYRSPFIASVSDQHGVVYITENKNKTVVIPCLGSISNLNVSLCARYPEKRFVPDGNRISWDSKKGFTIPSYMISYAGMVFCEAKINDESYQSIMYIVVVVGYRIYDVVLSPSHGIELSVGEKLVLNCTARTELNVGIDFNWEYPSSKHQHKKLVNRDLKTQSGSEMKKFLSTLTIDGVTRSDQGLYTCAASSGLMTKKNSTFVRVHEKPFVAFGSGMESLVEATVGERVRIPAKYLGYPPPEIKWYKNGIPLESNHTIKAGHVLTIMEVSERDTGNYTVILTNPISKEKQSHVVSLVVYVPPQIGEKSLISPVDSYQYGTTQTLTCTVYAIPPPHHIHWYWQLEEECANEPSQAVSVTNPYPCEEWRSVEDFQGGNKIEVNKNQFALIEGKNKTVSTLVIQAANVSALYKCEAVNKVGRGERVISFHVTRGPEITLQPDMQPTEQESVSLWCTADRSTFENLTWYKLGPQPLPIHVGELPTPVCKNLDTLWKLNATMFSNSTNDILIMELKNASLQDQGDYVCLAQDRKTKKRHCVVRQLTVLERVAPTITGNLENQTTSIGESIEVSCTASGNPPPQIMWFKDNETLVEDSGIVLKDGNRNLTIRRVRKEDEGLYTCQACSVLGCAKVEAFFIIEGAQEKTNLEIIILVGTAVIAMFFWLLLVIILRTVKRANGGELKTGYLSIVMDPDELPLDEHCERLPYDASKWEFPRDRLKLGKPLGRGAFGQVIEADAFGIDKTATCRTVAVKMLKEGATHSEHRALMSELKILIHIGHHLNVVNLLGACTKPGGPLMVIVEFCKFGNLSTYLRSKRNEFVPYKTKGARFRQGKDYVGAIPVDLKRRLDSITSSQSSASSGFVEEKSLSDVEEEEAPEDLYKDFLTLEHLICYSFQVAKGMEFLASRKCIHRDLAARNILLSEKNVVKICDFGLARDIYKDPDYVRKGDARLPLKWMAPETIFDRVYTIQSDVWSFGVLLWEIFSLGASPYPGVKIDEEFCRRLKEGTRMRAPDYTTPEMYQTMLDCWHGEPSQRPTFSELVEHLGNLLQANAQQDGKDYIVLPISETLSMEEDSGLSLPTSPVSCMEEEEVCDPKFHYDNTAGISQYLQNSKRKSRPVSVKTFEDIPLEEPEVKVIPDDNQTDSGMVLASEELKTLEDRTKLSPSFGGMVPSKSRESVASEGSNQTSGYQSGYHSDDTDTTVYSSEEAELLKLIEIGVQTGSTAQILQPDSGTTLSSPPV
Insulin-like growth factor 1 receptor (Homo sapiens), sequence (P08069 31-736 limits assumed): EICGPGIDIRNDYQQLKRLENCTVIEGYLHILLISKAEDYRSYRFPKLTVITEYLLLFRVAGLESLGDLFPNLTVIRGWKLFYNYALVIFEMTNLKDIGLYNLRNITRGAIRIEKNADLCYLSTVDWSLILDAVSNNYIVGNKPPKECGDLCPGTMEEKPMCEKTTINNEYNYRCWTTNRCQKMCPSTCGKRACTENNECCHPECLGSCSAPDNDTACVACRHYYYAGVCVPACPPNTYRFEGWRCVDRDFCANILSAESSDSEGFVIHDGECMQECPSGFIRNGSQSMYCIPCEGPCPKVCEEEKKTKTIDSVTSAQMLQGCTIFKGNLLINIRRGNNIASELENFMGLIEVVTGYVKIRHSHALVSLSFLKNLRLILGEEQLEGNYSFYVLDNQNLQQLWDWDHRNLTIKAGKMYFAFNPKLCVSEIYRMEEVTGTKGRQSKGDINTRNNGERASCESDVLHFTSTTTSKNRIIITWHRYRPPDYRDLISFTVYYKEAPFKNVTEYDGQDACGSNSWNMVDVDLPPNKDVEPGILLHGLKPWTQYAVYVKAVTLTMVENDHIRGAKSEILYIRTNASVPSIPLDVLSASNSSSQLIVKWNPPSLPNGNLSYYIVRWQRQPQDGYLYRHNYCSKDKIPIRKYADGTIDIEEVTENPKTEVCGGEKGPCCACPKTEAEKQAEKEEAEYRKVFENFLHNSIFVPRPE
Insulin-like growth factor 1 receptor (Homo sapiens), sequence (P08069 741-1367 limits assumed): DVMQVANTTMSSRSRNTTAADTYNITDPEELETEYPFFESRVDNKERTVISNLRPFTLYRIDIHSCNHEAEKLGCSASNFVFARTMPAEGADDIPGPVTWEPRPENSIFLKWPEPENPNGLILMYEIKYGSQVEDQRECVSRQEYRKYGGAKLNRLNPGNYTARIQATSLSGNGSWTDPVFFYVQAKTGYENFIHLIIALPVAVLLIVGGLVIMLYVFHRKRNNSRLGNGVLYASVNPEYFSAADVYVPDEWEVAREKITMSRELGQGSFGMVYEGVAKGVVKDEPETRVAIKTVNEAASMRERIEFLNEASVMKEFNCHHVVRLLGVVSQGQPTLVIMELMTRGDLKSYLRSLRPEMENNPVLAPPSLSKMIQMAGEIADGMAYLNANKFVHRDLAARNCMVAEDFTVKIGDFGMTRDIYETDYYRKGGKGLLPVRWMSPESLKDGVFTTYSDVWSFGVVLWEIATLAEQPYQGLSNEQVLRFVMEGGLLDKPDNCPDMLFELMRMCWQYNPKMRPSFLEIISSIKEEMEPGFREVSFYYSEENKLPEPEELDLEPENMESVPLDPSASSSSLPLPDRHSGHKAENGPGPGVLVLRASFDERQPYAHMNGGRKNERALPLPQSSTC
Receptor-type tyrosine-protein kinase FLT3 (Homo sapiens), sequence (P36888 whole entry): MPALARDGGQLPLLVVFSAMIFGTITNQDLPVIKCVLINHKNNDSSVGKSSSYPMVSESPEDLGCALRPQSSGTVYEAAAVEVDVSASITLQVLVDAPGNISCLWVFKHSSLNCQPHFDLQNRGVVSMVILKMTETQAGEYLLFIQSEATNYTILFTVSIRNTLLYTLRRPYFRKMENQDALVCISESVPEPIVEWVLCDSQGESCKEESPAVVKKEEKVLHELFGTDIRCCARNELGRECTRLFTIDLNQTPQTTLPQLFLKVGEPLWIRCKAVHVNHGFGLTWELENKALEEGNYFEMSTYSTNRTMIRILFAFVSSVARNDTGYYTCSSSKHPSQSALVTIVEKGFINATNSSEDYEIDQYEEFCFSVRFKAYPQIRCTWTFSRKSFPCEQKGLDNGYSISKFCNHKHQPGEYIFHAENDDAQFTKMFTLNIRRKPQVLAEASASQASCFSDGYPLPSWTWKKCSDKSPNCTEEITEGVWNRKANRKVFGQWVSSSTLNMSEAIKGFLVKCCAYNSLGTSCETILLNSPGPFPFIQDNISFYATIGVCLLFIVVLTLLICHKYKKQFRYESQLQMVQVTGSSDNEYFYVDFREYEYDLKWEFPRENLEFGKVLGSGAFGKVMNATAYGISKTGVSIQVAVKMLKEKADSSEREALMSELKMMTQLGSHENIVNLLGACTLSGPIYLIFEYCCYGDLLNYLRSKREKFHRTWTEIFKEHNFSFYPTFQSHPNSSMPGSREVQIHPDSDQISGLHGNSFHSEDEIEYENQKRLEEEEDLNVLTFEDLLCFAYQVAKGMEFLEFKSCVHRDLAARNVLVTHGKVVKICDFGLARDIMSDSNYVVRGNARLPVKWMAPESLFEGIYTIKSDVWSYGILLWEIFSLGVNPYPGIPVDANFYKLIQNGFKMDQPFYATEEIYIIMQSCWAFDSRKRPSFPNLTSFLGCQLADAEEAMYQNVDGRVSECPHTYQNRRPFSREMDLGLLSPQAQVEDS

Cc1ccc(C(=O)Nc2cccc(C(F)(F)F)c2)cc1-c1ccc2c(-c3cnn(C4CC4)c3)n[nH]c2c1
inhibition [1]: 59.5% | Tmax [2]: 2 h | inhibition [3]: 5.6% | inhibition [4]: 36.9% | inhibition [5]: 100% | inhibition [6]: 5.5% | inhibition [7]: 33.9% | inhibition [8]: 59.3% | inhibition [9]: 100% | inhibition [10]: 1.4%
